Measured values as given in ChEMBL document CHEMBL1122881, “A dipeptide derived from kainic and L-glutamic acids: a selective antagonist of amino acid induced neuroexcitation with anticonvulsant properties” (1985).

Assays:
Assay type in all cases: functional
Rattus norvegicus [1] = species on record: Rattus norvegicus; assay: Compound (1 mM) to block the increase in the permeability of the neuronal sodium ions in rat striatum slices by excitatory 0.1 mM of Kainic Acid.
Method in brief: (§1)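 Values are percent of the efflux increase given by the agonist alone (100%), as mean ± standard deviation of at least triplicate experiments. Difference from control was tested by variance analysis.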

Rattus norvegicus [2] = species on record: Rattus norvegicus; assay: Compound (1 mM) to block the increase in the permeability of the neuronal sodium ions in rat striatum slices by excitatory 30 uM of N-methyl-D-aspartic acid; method in brief: as §1
Rattus norvegicus [3] = species on record: Rattus norvegicus; assay: Compound (1 mM) to block the increase in the permeability of the neuronal sodium ions in rat striatum slices by excitatory 0.1 M of Quis qulalic acid; settings: in the assay text read “0.1 mM” for “0.1 M”; method in brief: as §1
Mus musculus = species on record: Mus musculus; assay: Effective dose required to protect mice from picrotoxin-induced seizures
Method in brief: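 CD1 mice of either sex (20–30 g), unanaesthetised, received 5 μL of drug in phosphate-buffered saline pH 7.4, or vehicle, icv (1 mm posterior, 1 mm lateral to bregma, 2.6 mm deep). Picrotoxin 3 mg/kg was given iv in the tail vein 10 min later. Stage 5 seizures were scored over 30 min, with at least 8 mice per group, and ED50 was calculated.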

Rattus norvegicus [4] = species on record: Rattus norvegicus; assay: Compound (1 mM) to block the increase in the permeability of the neuronal sodium ions in rat striatum slices by excitatory 0.5 mM of L-GLutamic acid.; method in brief: as §1

C=C(C)[C@H]1CN[C@H](C(=O)O)[C@H]1CC(=O)NC(CCC(=O)O)C(=O)O (stereo not given in full)
Mean response (Rattus norvegicus [1]): 84
Mean response (Rattus norvegicus [2]): 16
Mean response (Rattus norvegicus [3]): 69
ED50 (Mus musculus): 0.17 µM
Mean response (Rattus norvegicus [4]): 90
